Results pooled from the literature.
Lines come from different studies, so protocols differ.
Target: Inhibitor of nuclear factor kappa-B kinase subunit epsilon (IKBKE, Homo sapiens, UniProt Q14164)
Residues used in one study (Q14164 1-716): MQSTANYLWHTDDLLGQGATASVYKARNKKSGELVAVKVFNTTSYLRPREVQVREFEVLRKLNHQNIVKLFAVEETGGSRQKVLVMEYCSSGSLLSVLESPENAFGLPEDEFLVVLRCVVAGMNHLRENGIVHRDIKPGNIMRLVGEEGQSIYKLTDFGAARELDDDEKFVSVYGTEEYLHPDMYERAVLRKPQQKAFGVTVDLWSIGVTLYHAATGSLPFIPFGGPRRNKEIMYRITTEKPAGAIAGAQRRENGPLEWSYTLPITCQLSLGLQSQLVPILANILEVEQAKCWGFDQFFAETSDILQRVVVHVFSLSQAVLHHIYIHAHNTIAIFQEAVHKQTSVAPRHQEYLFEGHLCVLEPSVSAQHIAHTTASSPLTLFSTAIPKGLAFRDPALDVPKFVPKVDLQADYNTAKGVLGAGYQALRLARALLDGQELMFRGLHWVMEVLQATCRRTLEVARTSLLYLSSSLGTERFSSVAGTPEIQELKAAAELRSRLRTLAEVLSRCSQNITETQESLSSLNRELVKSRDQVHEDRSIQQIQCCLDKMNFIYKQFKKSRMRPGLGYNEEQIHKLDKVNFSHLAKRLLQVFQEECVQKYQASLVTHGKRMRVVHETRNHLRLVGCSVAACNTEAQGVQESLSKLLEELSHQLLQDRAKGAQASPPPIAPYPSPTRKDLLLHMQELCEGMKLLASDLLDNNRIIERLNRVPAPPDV

Compound	effect on	mode	method	tested at	quantity	result
CCN(CC)CCNC(=O)c1c(C)[nH]c(/C=C2\C(=O)Nc3ccc(F)cc32)c1C	cell-free assay			0.5 µM	remaining signal	45.6%
NS(=O)(=O)c1ccc(CNc2ccnc(Nc3cccc(NC(=O)N4CCCC4)c3)n2)cc1	enzyme activity	inhibitor	radiometric	1 µM	remaining activity	79%
Cc1noc([C@H]2C[C@@H](c3ccc(C(F)(F)F)cc3)CN(C(=O)N3CCS(=O)(=O)C3)C2)n1	cell-free assay		competition with immobilised ligand	1 µM	remaining binding	100%
NS(=O)(=O)c1ccc(CNc2nc(Nc3cccc(NC(=O)N4CCCC4)c3)ncc2C2CC2)cc1	enzyme activity	inhibitor	radiometric	1 µM	remaining activity	52%
CC(=O)C1=C(C)N(c2cccc(C(F)(F)F)c2)C(=O)N[C@@H]1c1ccc(C#N)nc1	cell-free assay		competition with immobilised ligand	1 µM	remaining binding	98.2%
CCCS(=O)(=O)Nc1ccc(F)c(C(=O)c2c[nH]c3ncc(-c4ccc(Cl)cc4)cc23)c1F	enzyme activity	inhibitor		1 µM	inhibition	< 10%
O=C(NCCCNc1ccnc(Nc2cccc(NC(=O)N3CCCC3)c2)n1)C1CCC1	enzyme activity	inhibitor	radiometric	1 µM	remaining activity	33%
COc1cc2ncnc(Nc3ccc(Oc4ccccc4)c(C)c3C)c2cc1OC	enzyme activity	inhibitor		1 µM	inhibition	1%
COc1cc(-c2cn(C3CCc4c(F)cccc4N(CC(F)(F)F)C3=O)nn2)ccc1-n1cnc(C)c1 (stereo not shown)	cell-free assay		competition with immobilised ligand	1 µM	remaining binding	100%
N#CCCc1ccc2c(c1)-c1[nH]c3ccc([N+](=O)[O-])cc3c1CC(=O)N2	cell-free assay			0.5 µM	remaining signal	89.2%
O=c1nc(-c2ccccn2)sc2ccccc12	binding		competition with immobilised ligand	1 µM	remaining binding	100%
CC/C(=N\NC(=O)NCc1cccc(O)c1)c1ccc(O)c(C)c1O	enzyme activity	inhibitor		0.1 µM	inhibition	-0.4%
Cc1nn(CC(F)(F)F)cc1Nc1nccc(NCCCNC(=O)C2CCC2)n1	enzyme activity	inhibitor	radiometric	1 µM	remaining activity	63%
Cc1ccc(NC(=O)c2ccc(C)c(C(F)(F)F)c2)cc1C#Cc1nn(C2CCC(O)CC2)c2ncnc(N)c12 (stereo not shown)	cell-free assay			10 µM	remaining signal	94%
COc1cc(Nc2c(C#N)cnc3cc(OCCCN4CCN(C)CC4)c(OC)cc23)c(Cl)cc1Cl	cell-free assay			0.5 µM	remaining signal	75.4%
Cc1nn(CC(F)(F)F)cc1Nc1nccc(NCc2ccc(S(N)(=O)=O)cc2)n1	enzyme activity	inhibitor	radiometric	1 µM	remaining activity	73%
C[C@@H]1CN(c2cc(-c3nn(C)c4ccc(OC5(C)CC5)cc34)ncn2)C[C@H](C)O1	cell-free assay		competition with immobilised ligand	1 µM	remaining binding	65%
c1cc(CN2CCOCC2)cc(Nc2nccc(NCCc3cnc[nH]3)n2)c1	enzyme activity	inhibitor	radiometric	1 µM	remaining activity	80%
Cc1c[nH]c2nccc(Oc3c(F)cc(Nc4cc(Cl)nc(N)n4)cc3F)c12	cell-free assay		competition with immobilised ligand	0.1 µM	remaining binding	93%
O=C1c2ccccc2-c2n[nH]c3cccc1c23	enzyme activity	inhibitor		0.5 µM	activity vs control	88.9%
C[C@H](NC(=O)c1cnc2n1[C@](C)(Cc1ccc(C#N)cc1)C(=O)N2c1cc(Cl)c(F)c(Cl)c1)C(=O)NC1(c2ccccn2)CC1	cell-free assay		competition with immobilised ligand	1 µM	remaining binding	89%
COc1ccnn2ncc(-c3ccnc(N(C)C)n3)c12	binding			1 µM	remaining binding	94%
